Screens (PubChem)
The full list was thinned out, with hits kept by preference.
Lmaj promast: Leishmania major promastigote growth inhibition; Leishmania major promastigotes, resazurin fluorescence viability; inhibition, % at 10 µM; 200,000 compounds, 9% hits; AID 1063; in the data active = inhibition above about 50%;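 also: promastigotes grown with compound for 44 hours at 28 °C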
NALP1 yeast inh: inhibitors of NALP1 inflammasome in yeast; S. cerevisiae NALP1/ASC/caspase-1 growth, X-gal OD620, 72 h; inhibition, % at 10 µM; 280,000 compounds, 0.61% hits; AID 2071; in the data active = inhibition mostly above about 24%, no sharp cut-off; inactive = mostly below about 32%
NALP3 yeast inh: blocks the NALP3 inflammasome reconstituted in yeast. Yeast reconstituted NLRP3/ASC/caspase-1, beta-gal luminescence, 24 h. inhibition, % at 10 µM. 330,000 compounds, 0.39% hits;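 active = inhibition of 50% or more; inactive = inhibition below 50%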
Calb FLC: affects C. albicans growth with fluconazole | C. albicans CaCi-2 + fluconazole, Alamar Blue growth, 48 h | growth inhibition, % (concentration not given with the values) | 300,000 compounds, 0.57% hits | AID 1979;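 active = growth inhibition above about 58% in most replicates, limit read from the data, passing the limit was not always enough; inconclusive = exactly half the replicates above a set limit; inactive = most replicates below a set limit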;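 also: all wells also contain fluconazole at 8 µg/ml as a sub-toxic cotreatment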
PolyA inh: blocks polyadenylation in yeast reporter cells; 300,000 compounds, 0.02% hits; activity score, % at 12 µM; S. cerevisiae SKY197-pL101 polyadenylation reporter, beta-gal luminescence; efflux-impaired pdr1/pdr3 knockout yeast; score 100 = 6 SD above DMSO;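 active = lowest replicate activity score at least 50, where 100 means six control SD above control mean; inconclusive = lowest score under 50 but half or more replicates reach 50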;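 also: yeast exposed to compound for 9 h at 30 °C; higher score means more reporter readthrough which indicates perturbed polyadenylation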
T cruzi repl: T. cruzi replication inhibition; T. cruzi beta-gal in NIH3T3, luminescence, 90 h; 300,000 compounds, 1.4% hits; inhibition, % (no concentration beside the values);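 active = mean inhibition across valid replicates above about 55%, limit read from the data; inconclusive = mean below that limit but half or more replicates reach it; inactive = mean below it, under half of replicates reach it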;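 also: signal also drops with host cell toxicity which is not excluded here; higher percent means less beta-gal luminescence so fewer parasites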
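compound dosing = single 50 nL compound addition per well in DMSO | material = NIH/3T3 host cells with β-galactosidase reporter T. cruzi | input = 5,000 host fibroblasts per well | timing = ≥90 h infection period, 3 h prior cell attachment | read-out basis = percent inhibition of parasite-derived β-gal signal | detection = GalScreen β-gal luminescence, detergent lysis, 60 min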
Hits are given with their value; 0 = inactive; ? = inconclusive; - = no result given.

SMILES	Lmaj promast	NALP1 yeast inh	NALP3 yeast inh	Calb FLC	PolyA inh	T cruzi repl
Cc1ccc2c(c1)C1CN(C)CCC1N2Sc1ccccc1[N+](=O)[O-] (configuration not stated)	-	-	0	97	0	0
COc1ccccc1-c1c(C)oc2c(CN3CCN(C)CC3)c(O)ccc2c1=O	90.2	0	0	0	0	0
CCOc1cc(CNCCO)cc(Br)c1OCc1cccs1	100.5	0	0	0	0	0
O=C(NCCCn1ccnc1)c1sc2cccc(F)c2c1Cl	77.8	0	0	0	0	64.0
O=C1C(Cl)=C(Nc2ccc3cn[nH]c3c2)C(=O)c2ccccc21	-	-	-	0	0	59
CC1CCC(NC(=O)CCC(=O)N2CC(C)Oc3ccccc32)CC1 (configuration not stated)	-	0	0	0	0	0
O=C(Nc1ccc2c(c1)OCO2)C(c1ccc(Cl)cc1)N1CCN(C(=O)c2ccco2)CC1 (configuration not stated)	50	-	0	0	0	0
NC(=NCCc1c[nH]c2ccccc12)NC(=O)c1ccc(Cl)cc1	59.9	0	0	0	0	0
Cc1ccc(S(=O)(=O)NC(=O)Nc2ccc(F)cc2)cc1	0	0	0	0	0	0
CCCn1c(C)cc(/C=C(\C#N)C(=O)OCC(=O)Nc2cccc(OC)c2)c1C	61	0	0	0	0	0
O=C(NCCN1CCc2ccccc2C1)C1CCN(S(=O)(=O)N2CCC3(CC2)OCCO3)CC1	0	0	0	0	0	0
Cc1ccc(S(=O)(=O)NNC(=O)c2ccoc2C)cc1	-	0	0	0	0	0
CC(C(=O)Nc1cccc([N+](=O)[O-])c1)N1CCN(C/C=C/c2ccccc2)CC1 (configuration not stated)	81.5	0	0	0	0	0
O=C(c1ccc([N+](=O)[O-])o1)N1CCN(c2nc3c(F)cc(F)cc3s2)CC1	-	-	0	0	0	55.7
COc1ccc(C(C(=O)NC2CCCC2)N(C(=O)c2snc(-c3ccc(F)cc3)c2N)c2ccc(OC)cc2)cc1 (configuration not stated)	63	0	0	0	0	60
O=C(CCN1CCCCC1)c1ccc2c(c1)OCCO2	0	0	0	0	0	0
CCCS(=O)(=O)N1CCN(Cc2ccccc2OCC)CC1	0	0	0	0	0	0
O=C(COC(=O)c1cccc(OC(F)F)c1)Nc1ncccn1	-	-	0	-	-	-
COc1ccc(-n2c(C(C)n3nc(C)c([N+](=O)[O-])c3C)n[nH]c2=S)cc1 (configuration not stated)	0	0	0	0	0	0
Cc1cc(C)n(-c2ccc(C(=O)OCC(=O)Nc3cc(Cl)ccc3[N+](=O)[O-])cc2)n1	59.0	0	0	0	0	0
CC(C)COc1ccc(C/C(N)=N/n2cnnc2)cc1	0	0	0	0	0	0
COc1ccc(CNC(=O)CCCn2c(SCC#N)nc3cc4c(cc3c2=O)OCO4)cc1	0	0	0	-	-	-
Cc1cc(C)c(C#N)c(SCC(=O)C(C)(C)C)n1	76.8	0	0	0	0	71.8
O=C(C1CCC(Cn2c(=S)[nH]c3ccccc3c2=O)CC1)N1CCN(c2ccccc2)CC1 (configuration not stated)	99	-	0	0	0	0
Cc1onc(-c2ccccc2Cl)c1C(=O)OCC(=O)Nc1cccc(S(=O)(=O)N2CCOCC2)c1	63.8	0	0	0	0	0
SMILES	Lmaj promast	NALP1 yeast inh	NALP3 yeast inh	Calb FLC	PolyA inh	T cruzi repl
COc1ccc(C(C(=O)NC2CCCC2)N(C(=O)c2snc(-c3ccc(F)cc3)c2N)c2ccc(F)cc2)cc1 (configuration not stated)	71	0	0	0	0	0
Cc1ccc(NC(=O)COC(=O)CC2CCCC2)cc1Cl	0	0	0	0	0	0
CC1CCN(CC(O)COc2cccc(F)c2)CC1 (configuration not stated)	66.4	0	0	0	0	0
S=C(Nc1ccc2c(c1)OCO2)N1CCN(Cc2ccco2)CC1	0	0	0	0	0	0
COc1cccc(C(=O)O/N=C(\N)CS(=O)(=O)c2ccccc2)c1	-	0	0	0	0	0
CCOc1ccc(NS(=O)(=O)c2cc(OC)ccc2OC)cc1	0	0	0	0	0	0
O=C(N/N=C/c1cc(Br)c(Br)o1)c1ccc2c(c1)OCCO2	-	0	0	85	0	0
Nc1ccccc1Nc1cccc(C(F)(F)F)c1	0	0	0	0	0	0
COc1cccc(C=O)c1OCCCOc1cccc2cccnc12	-	29	0	0	0	0
CC(C)(C)c1ccc(OCc2ccc(C(=O)N/N=C/c3ccc(O)c(O)c3)cc2)cc1	100.0	0	0	63.1	0	0
CCOC(=O)NC(=O)c1cn(CCNCCO)c(=O)[nH]c1=O	0	0	0	0	0	0
Cc1nc(N)sc1C(=O)N/N=C/c1ccc([N+](=O)[O-])cc1	-	-	0	0	0	0
COc1ccccc1CC1CC(=O)N(c2ccccc2)C1=O (configuration not stated)	-	0	0	0	0	0
O=C(Nc1nn[nH]n1)C12CC3CC(CC(C3)C1)C2	0	0	0	0	0	0
CS(=O)(=O)c1ccc(Cl)c(NC(=O)c2cc(S(=O)(=O)N3CCOCC3)ccc2N2CCCC2)c1	-	-	0	0	0	0
O=C(c1cc(-c2ccccn2)nc2c(Cl)cccc12)N1CCN(C(=O)C2CCCO2)CC1 (configuration not stated)	0	38	0	0	0	0
CCOc1ccc(-c2noc(-c3cccnc3)n2)cc1OCC	-	0	0	0	0	-
CC(=O)c1ccc(N2CCN(S(=O)(=O)c3c(C)[nH]c(C)c3C(=O)N3CCCC3)CC2)cc1	-	0	0	0	0	0
Cc1nc(Nc2ccccc2C(F)(F)F)sc1C(=O)N(C)C	0	0	0	0	0	0
COc1cccc(NC(=O)CN(c2ccc(C)cc2)S(=O)(=O)c2c(C)nn(C)c2C)c1	0	0	0	0	0	0
COc1ccc(N2CCN(C(c3nnnn3CCc3ccccc3)C(C)C)CC2)cc1 (configuration not stated)	89	0	0	0	0	0
Cc1ncn(-c2ccc(C(=O)Oc3ccccc3)cn2)n1	0	0	0	0	0	0
CNCc1ccccc1Sc1cc(O)ccc1O	0	56	0	-	-	-
O=C1CC(=C2c3ccccc3-c3ccccc32)C(=O)N1CCCCN1CCN(c2ccccc2)CC1	99	0	0	0	0	0
O=C1C2C3C=CC(C3)C2C(=O)N1c1ccccc1 (configuration not stated)	0	0	0	0	0	0
c1ccc(-n2ncc3c(NCc4cccs4)ncnc32)cc1	0	0	0	0	0	0
CCN(CC)CCCNC(=O)c1ccc2c(Cl)c3c(nc2c1)CCCC3	82.7	0	0	?	0	0
COc1ccc(/C=N/NC(=O)C(=O)/C=C2\NC3(CCCC3)Cc3ccccc32)cc1	0	0	0	0	0	0
CCCCSc1nnc(CNC(=O)C23CC4CC(CC(C4)C2)C3)n1Cc1ccccc1	0	0	0	0	0	0
